Results published in ChEMBL document CHEMBL1152672, “Side chain azasteroids and thiasteroids as sterol methyltransferase inhibitors in ergosterol biosynthesis” (2009).
In brackets after ≈: the same amount, converted by molar mass. Activity calls are given as the source filed them. The rule behind the calls is not given here.

Tests used:
[1] = target: T1, Sterol 24-C-methyltransferase (Yarrowia lipolytica) (UniProt Q6C2D9); experiment: Inhibition of Yarrowia lipolytica 24-SMT assessed as 5-dehydroepisterol-3-trimethylsilyl derivative at 2 ug/mL after 48 hrs by GC-MS analysis relative to untreated control; parameters: scale not given: the % may be the effect or the level left
T1 sequence (whole entry): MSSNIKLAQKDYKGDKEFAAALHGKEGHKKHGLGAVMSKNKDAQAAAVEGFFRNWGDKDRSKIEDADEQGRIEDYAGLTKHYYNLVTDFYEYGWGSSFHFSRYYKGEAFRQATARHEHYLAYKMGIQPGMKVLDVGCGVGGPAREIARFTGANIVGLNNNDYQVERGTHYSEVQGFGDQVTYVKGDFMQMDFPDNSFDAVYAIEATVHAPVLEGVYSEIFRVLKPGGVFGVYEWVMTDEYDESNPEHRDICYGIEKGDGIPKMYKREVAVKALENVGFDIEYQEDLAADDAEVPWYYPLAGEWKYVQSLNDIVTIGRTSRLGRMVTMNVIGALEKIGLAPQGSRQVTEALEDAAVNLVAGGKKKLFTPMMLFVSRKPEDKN
Procedure, shortened: (§1)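 Whole-cell sterol profiling. Y. lipolytica at 50,000 CFU/mL was exposed to compounds added from ethanol for 48 ± 2 h at 28 °C, and the MIC/2 and/or MIC/4 wells were used. Cells were pelleted and PBS-washed, then saponified in 1 M NaOH at 70 °C for 1 h. Sterols were extracted into TBME with a cholesterol internal standard and silylated to TMS ethers. GC-MS full scan, with each sterol given as % of total integrated quantifier-ion area.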

[2] = target: T1, Sterol 24-C-methyltransferase (Yarrowia lipolytica); experiment: Inhibition of Yarrowia lipolytica 24-SMT assessed as cholesta-5,7,24-trien-3-trimethylsilyl derivative at 2 ug/mL after 48 hrs by GC-MS analysis relative to untreated control; parameters: scale not given: the % may be the effect or the level left; procedure, shortened: as §1
[3] = target: T1, Sterol 24-C-methyltransferase (Yarrowia lipolytica); experiment: Inhibition of Yarrowia lipolytica 24-SMT assessed as dehydroergosterol-3-trimethylsilyl derivative at 2 ug/mL after 48 hrs by GC-MS analysis relative to untreated control; parameters: scale not given: the % may be the effect or the level left; procedure, shortened: as §1
[4] = target: T1, Sterol 24-C-methyltransferase (Yarrowia lipolytica); experiment: Inhibition of Yarrowia lipolytica 24-SMT assessed as zymosterol-3-trimethylsilyl derivative level at 2 ug/mL after 48 hrs by GC-MS analysis relative to untreated control; parameters: scale not given: the % may be the effect or the level left; procedure, shortened: as §1
Yarrowia lipolytica [5] = experiment: Antimicrobial activity against Yarrowia lipolytica after 48 hrs; type: functional
Procedure, shortened: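 Broth dilution MIC per DIN 58940-84. Log-phase Y. lipolytica in yeast extract/peptone/glucose medium, counted against a 0.5 McFarland standard (A570) and seeded at 50,000 CFU/mL in 2 mL wells. Compounds added from ethanol; final concentrations 2 to 0.06125 µg/mL unless otherwise stated. Plates incubated 48 ± 2 h at 28 °C. MIC is the lowest concentration with no visible growth.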

Yarrowia lipolytica [6] = experiment: Antimicrobial activity against Yarrowia lipolytica by agar diffusion test; type: functional, organism-based
[7] = target: T1, Sterol 24-C-methyltransferase (Yarrowia lipolytica); experiment: Inhibition of Yarrowia lipolytica 24-sterol C-methyltransferase assessed as ergosterol-3-trimethylsilyl derivative level at 0.06 ug/mL after 48 hrs by GC-MS analysis relative to untreated control; parameters: scale not given: the % may be the effect or the level left; procedure, shortened: as §1
[8] = target: T1, Sterol 24-C-methyltransferase (Yarrowia lipolytica); experiment: Inhibition of Yarrowia lipolytica 24-SMT assessed as dehydroergosterol-3-trimethylsilyl derivative at 0.06 ug/mL after 48 hrs by GC-MS analysis relative to untreated control; parameters: scale not given: the % may be the effect or the level left; procedure, shortened: as §1
[9] = target: T1, Sterol 24-C-methyltransferase (Yarrowia lipolytica); experiment: Inhibition of Yarrowia lipolytica 24-SMT assessed as 5-dehydroepisterol-3-trimethylsilyl derivative at 0.06 ug/mL after 48 hrs by GC-MS analysis relative to untreated control; parameters: scale not given: the % may be the effect or the level left; procedure, shortened: as §1
[10] = target: T1, Sterol 24-C-methyltransferase (Yarrowia lipolytica); experiment: Inhibition of Yarrowia lipolytica 24-SMT assessed as cholesta-5,7,24-trien-3-trimethylsilyl derivative at 0.06 ug/mL after 48 hrs by GC-MS analysis relative to untreated control; parameters: scale not given: the % may be the effect or the level left; procedure, shortened: as §1
[11] = target: T1, Sterol 24-C-methyltransferase (Yarrowia lipolytica); experiment: Inhibition of Yarrowia lipolytica 24-SMT assessed as cholesta-7,24-dien-3-trimethylsilyl derivative at 0.06 ug/mL after 48 hrs by GC-MS analysis relative to untreated control; parameters: scale not given: the % may be the effect or the level left; procedure, shortened: as §1
[12] = target: T1, Sterol 24-C-methyltransferase (Yarrowia lipolytica); experiment: Inhibition of Yarrowia lipolytica 24-SMT assessed as cholesta-5,7,24-trien-3-trimethylsilyl derivative at 0.1 ug/mL after 48 hrs by GC-MS analysis relative to untreated control; parameters: scale not given: the % may be the effect or the level left; procedure, shortened: as §1
[13] = target: T1, Sterol 24-C-methyltransferase (Yarrowia lipolytica); experiment: Inhibition of Yarrowia lipolytica 24-SMT assessed as zymosterol-3-trimethylsilyl derivative level at 0.1 ug/mL after 48 hrs by GC-MS analysis relative to untreated control; parameters: scale not given: the % may be the effect or the level left; procedure, shortened: as §1
[14] = target: T1, Sterol 24-C-methyltransferase (Yarrowia lipolytica); experiment: Inhibition of Yarrowia lipolytica 24-SMT assessed as dehydroergosterol-3-trimethylsilyl derivative at 0.1 ug/mL after 48 hrs by GC-MS analysis relative to untreated control; parameters: scale not given: the % may be the effect or the level left; procedure, shortened: as §1
[15] = target: T1, Sterol 24-C-methyltransferase (Yarrowia lipolytica); experiment: Inhibition of Yarrowia lipolytica 24-SMT assessed as 5-dehydroepisterol-3-trimethylsilyl derivative at 0.1 ug/mL after 48 hrs by GC-MS analysis relative to untreated control; parameters: scale not given: the % may be the effect or the level left; procedure, shortened: as §1
[16] = target: T1, Sterol 24-C-methyltransferase (Yarrowia lipolytica); experiment: Inhibition of Yarrowia lipolytica 24-SMT assessed as ergosterol-3-trimethylsilyl derivative level at 0.2 ug/mL after 48 hrs by GC-MS analysis relative to untreated control; parameters: scale not given: the % may be the effect or the level left; procedure, shortened: as §1
[17] = target: T1, Sterol 24-C-methyltransferase (Yarrowia lipolytica); experiment: Inhibition of Yarrowia lipolytica 24-SMT assessed as 5-dehydroepisterol-3-trimethylsilyl derivative at 0.2 ug/mL after 48 hrs by GC-MS analysis relative to untreated control; parameters: scale not given: the % may be the effect or the level left; procedure, shortened: as §1
[18] = target: T1, Sterol 24-C-methyltransferase (Yarrowia lipolytica); experiment: Inhibition of Yarrowia lipolytica 24-SMT assessed as dehydroergosterol-3-trimethylsilyl derivative at 0.2 ug/mL after 48 hrs by GC-MS analysis relative to untreated control; parameters: scale not given: the % may be the effect or the level left; procedure, shortened: as §1
[19] = target: T1, Sterol 24-C-methyltransferase (Yarrowia lipolytica); experiment: Inhibition of Yarrowia lipolytica 24-SMT assessed as cholesta-7,24-dien-3-trimethylsilyl derivative at 0.2 ug/mL after 48 hrs by GC-MS analysis relative to untreated control; parameters: scale not given: the % may be the effect or the level left; procedure, shortened: as §1
[20] = target: T1, Sterol 24-C-methyltransferase (Yarrowia lipolytica); experiment: Inhibition of Yarrowia lipolytica 24-SMT assessed as cholesta-5,7,24-trien-3-trimethylsilyl derivative at 0.2 ug/mL after 48 hrs by GC-MS analysis relative to untreated control; parameters: scale not given: the % may be the effect or the level left; procedure, shortened: as §1

Q: Which results are given for `CNC[C@@H](C)[C@H]1CC[C@H]2C3=CC[C@H]4C[C@@H](O)CC[C@]4(C)[C@H]3CC[C@]12C`?
A: Activity [1]: 2.6%; Activity [2]: 40.4%; Activity [3]: 55.4%; Activity [4]: 1.6%; MIC (Yarrowia lipolytica [5]): > 2 µg/mL

Q: `C[C@H](/C=C/c1ccncc1)[C@H]1CC[C@H]2C3=CCC4C[C@@H](O)CC[C@]4(C)[C@H]3CC[C@]12C` (stereo not given in full) was tested. Which MIC (Yarrowia lipolytica [6]) did it give?
A: The MIC was “inactive”.

Q: Which results are given for `CCCNCC[C@@H](C)[C@H]1CC[C@H]2C3=CC[C@H]4C[C@@H](O)CC[C@]4(C)[C@H]3CC[C@]12C`?
A: Activity [7]: 5%; Activity [8]: 25.9%; Activity [9]: 2.9%; Activity [10]: 60.8%; Activity [11]: 5.4%; MIC (Yarrowia lipolytica [5]): 0.25 µg/mL (≈ 0.645 µM)

Q: Which results are given for `CCCCNC[C@@H](C)[C@H]1CC[C@H]2C3=CC[C@H]4C[C@@H](O)CC[C@]4(C)[C@H]3CC[C@]12C`?
A: Activity [8]: 42.4%; Activity [9]: 4.7%; Activity [10]: 47.9%; Activity [11]: 5%; MIC (Yarrowia lipolytica [5]): 0.25 µg/mL (≈ 0.645 µM)

Q: Which Activity [12] does the source give for `CCCNC[C@@H](C)[C@H]1CC[C@H]2C3=CC[C@H]4C[C@@H](O)CC[C@]4(C)[C@H]3CC[C@]12C` here?
A: The Activity was 48.5%.

Q: And the Activity [13]?
A: Its Activity is 0.5%.

Q: What about the Activity [14] of the same molecule?
A: Its Activity is 47.3%.

Q: What about the Activity [15] of the same molecule?
A: The Activity was 3.7%.

Q: And the MIC (Yarrowia lipolytica [5])?
A: The MIC was 0.25 µg/mL (≈ 0.669 µM).

Q: Which Activity [16] does the source give for `CCNC[C@@H](C)[C@H]1CC[C@H]2C3=CC[C@H]4C[C@@H](O)CC[C@]4(C)[C@H]3CC[C@]12C` here?
A: Its Activity is 3.4%.

Q: And the Activity [17]?
A: The Activity was 2.8%.

Q: And the Activity [18]?
A: Its Activity is 64.7%.

Q: What about the Activity [19] of the same molecule?
A: The Activity was 3.6%.

Q: And the Activity [20]?
A: Its Activity is 25.5%.

Q: And the MIC (Yarrowia lipolytica [5])?
A: The MIC was 2 µg/mL (≈ 5.56 µM).

Q: Which MIC (Yarrowia lipolytica [6]) does the source give for `C[C@H](/C=C/c1ccccn1)[C@H]1CC[C@H]2C3=CCC4C[C@@H](O)CC[C@]4(C)[C@H]3CC[C@]12C` (stereo not given in full) here?
A: Its MIC is “inactive”.

Q: How did the MIC (Yarrowia lipolytica [6]) turn out when `CCCCCCCCCCCCNC[C@@H](C)[C@H]1CC[C@H]2C3=CC[C@H]4C[C@@H](O)CC[C@]4(C)[C@H]3CC[C@]12C` was run?
A: Its MIC is “inactive”.
